Compound activity as filed in PubChem BioAssay.
TNAP act hiacc = TNAP (human) activation, high acceptor | 200,000 tested, under 10 active | purified TNAP, CDP-star luminescence, 1 M DEA, 30 min; active compounds read high; 0 = EDTA background, 1 = DMSO-only activity | AID 1136 | P05186 | activation factor at 20 µM;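 active = activation factor at least 2 at 20 µM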
Target sequence (P05186 whole entry, looked up): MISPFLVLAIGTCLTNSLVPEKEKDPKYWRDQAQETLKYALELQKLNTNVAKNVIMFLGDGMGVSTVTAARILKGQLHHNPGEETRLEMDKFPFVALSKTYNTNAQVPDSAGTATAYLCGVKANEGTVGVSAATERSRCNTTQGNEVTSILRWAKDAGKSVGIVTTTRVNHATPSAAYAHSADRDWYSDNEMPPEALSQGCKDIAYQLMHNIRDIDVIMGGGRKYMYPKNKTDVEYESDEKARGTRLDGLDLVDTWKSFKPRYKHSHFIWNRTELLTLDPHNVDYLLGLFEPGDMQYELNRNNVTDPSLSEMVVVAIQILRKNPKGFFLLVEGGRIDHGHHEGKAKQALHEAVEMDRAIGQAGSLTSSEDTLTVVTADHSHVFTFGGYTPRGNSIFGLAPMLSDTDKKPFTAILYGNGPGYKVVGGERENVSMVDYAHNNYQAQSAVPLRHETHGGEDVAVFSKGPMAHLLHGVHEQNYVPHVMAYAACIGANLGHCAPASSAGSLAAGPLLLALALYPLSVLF
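Dosing: 20 µM single point. System: human TNAP. Amount: TNAP 1/800 final. Incubation: 30 min, room temperature. Read-out: TNAP activation factor scaled between EDTA and DMSO control wells. Signal: luminescence from CDP-star hydrolysis. Medium: 1 M DEA, pH 9.8, Mg2+, Zn2+. Control set: EDTA negative control, DMSO positive control.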
Insulin prom inh = TRM-6 insulin promoter activity inhibition | AID 1273 | inhibition, % at 2 µM | TRM-6 cells, insulin promoter-eGFP reporter, imaging; reporter expression induced with tamoxifen | 130,000 compounds, 0.9% hits;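 active = inhibition above the mean plus 3 SD, with well images judged a real hit on visual review, cut at about 60% in these data, passing the limit was not always enough; inconclusive = inhibition over the cutoff but images rejected on review; inactive = inhibition not above the cutoff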
TNAP inh no acc = inhibitors of human TNAP without phosphate acceptor; 200,000 compounds, 0.26% hits; AID 1012; inhibition, % at 20 µM; purified TNAP, CDP-star luminescence, 30 min;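 active = tissue-nonspecific alkaline phosphatase inhibition above about 50% at 20 µM in the single-dose screen, limit read from the data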;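 note: 0% = DMSO negative control and 100% = EDTA positive control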
TNAP inh hiacc = inhibitors of human TNAP at high phosphate acceptor concentration. AID 1135. inhibition, % at 20 µM. purified TNAP, CDP-star luminescence, 1 M DEA. 200,000 compounds, 0.03% hits. P05186;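 active = over 50% inhibition of tissue-nonspecific alkaline phosphatase at 20 µM in the single-dose screen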;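 note: plate controls were DMSO wells for no effect and EDTA-quenched wells as full inhibition for full effect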
HMGR II inh = E. faecalis class II HMG-CoA reductase inhibition; purified E. faecalis HMGR, NADPH absorbance 340 nm kinetic; inhibition, % at 10 µM; 190,000 compounds, 0.41% hits; AID 1066;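 active = inhibition above a set limit, the median over all tested compounds plus 3 SD, cut at about 9.5% in these data; inconclusive = no clear call, values can overlap the other calls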;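 note: enzyme runs in reverse so mevalonate oxidation gives rising NADPH absorbance; 0% = complete reaction with DMSO and 100% = background rate lacking mevalonate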
An asterisk follows results filed as active; ! = not confirmed by another sample. Only some compounds are listed: those with a hit (about 1.2% of all), similar ones and a draw of the others.

How did COc1ccc(CN(C)CC(=O)Nc2cc(OC)c([N+](=O)[O-])cc2C)c(OC)c1 do in these assays?
TNAP act hiacc: 1; Insulin prom inh: 71*; TNAP inh no acc: -5; TNAP inh hiacc: 0; HMGR II inh: -3

Results for Cc1ccc(-c2noc(CSc3nnc(Cc4ccccc4)n3-c3ccc(Cl)cc3)n2)cc1 ?
TNAP act hiacc: 1.1; Insulin prom inh: 0; TNAP inh no acc: -16; TNAP inh hiacc: -7; HMGR II inh: 18*

What do the screens show for `O=C(Nc1ccc(-c2cn3c(n2)SCC3)cc1)c1ccc2c(c1)OCO2`?
TNAP act hiacc: 1; Insulin prom inh: 50; TNAP inh no acc: -5; TNAP inh hiacc: -3; HMGR II inh: 13*

How did O=C(CCc1ccccc1)NCCc1nc2ccccc2[nH]1 do in these assays?
TNAP act hiacc: 1; Insulin prom inh: -7; TNAP inh no acc: -8; TNAP inh hiacc: -1; HMGR II inh: 3

How did O=C(N/N=C/c1cccnc1)c1[nH]ncc1Br do in these assays?
TNAP act hiacc: 1.1; TNAP inh no acc: 30; TNAP inh hiacc: -7; HMGR II inh: 3

What do the screens show for `CCOc1cccc(CNCCSc2nnnn2C)c1`?
TNAP act hiacc: 1.1; TNAP inh no acc: -7; TNAP inh hiacc: -8; HMGR II inh: -10

What do the screens show for `COc1ccc(CCC(=O)N(C)CC(=O)Nc2ccc(N3CCOCC3)cc2)cc1`?
TNAP act hiacc: 1.1; Insulin prom inh: 30; TNAP inh no acc: -15; TNAP inh hiacc: -6; HMGR II inh: 9.7*

What do the screens show for `COc1ccc(CN(C)C2CCCCC2)cc1`?
TNAP act hiacc: 1.1; Insulin prom inh: -30; TNAP inh no acc: -2; TNAP inh hiacc: -12; HMGR II inh: 2

Results for CCc1nc2ccccc2[nH]1 ?
TNAP act hiacc: 1; Insulin prom inh: -287; TNAP inh no acc: -14; TNAP inh hiacc: 2; HMGR II inh: -2

What do the screens show for `CCC(=O)Nc1ccc2c(c1)nc1n2CCSC1`?
TNAP act hiacc: 1.1; TNAP inh no acc: -5; TNAP inh hiacc: -12; HMGR II inh: -2

Results for CCN(C=NC1=NN(c2cccc(C(F)(F)F)c2)CC1)CC ?
TNAP act hiacc: 1; Insulin prom inh: 62*; TNAP inh no acc: -23; TNAP inh hiacc: -2; HMGR II inh: -4

Results for CCOC(=O)c1ccc2c(c1)[n+](CC)c(C)n2-c1ccccc1 ?
TNAP act hiacc: 1; TNAP inh no acc: -6; TNAP inh hiacc: -3; HMGR II inh: -7

What do the screens show for `Nn1c(SCC(=O)Nc2ccc3c(c2)OCO3)nnc1C1CC1`?
TNAP act hiacc: 1; Insulin prom inh: 37; TNAP inh no acc: -8; TNAP inh hiacc: 1; HMGR II inh: 0

What do the screens show for `CC(C)C(=O)Nc1ccc2c(c1)nc1n2CCSC1`?
TNAP act hiacc: 1; Insulin prom inh: 76*; TNAP inh no acc: -10; TNAP inh hiacc: 1; HMGR II inh: 2

Results for O=C(O)c1ccccc1CSc1nc2ccccc2n1Cc1ccccc1C(=O)O ?
TNAP act hiacc: 1; TNAP inh no acc: -1; TNAP inh hiacc: -2; HMGR II inh: 11*

Results for CS(=O)(=O)N1CCN(C2C3CC4CC(C3)CC2C4)CC1 (stereo unspecified) ?
TNAP act hiacc: 1; TNAP inh no acc: -6; TNAP inh hiacc: 1; HMGR II inh: -6

Results for O=[N+]([O-])c1ccc(CSc2nc3ccccc3o2)cc1 ?
TNAP act hiacc: 1; TNAP inh no acc: -7; TNAP inh hiacc: 1; HMGR II inh: 0

How did COc1cc(C(c2c(C)[nH][nH]c2=O)c2c(C)[nH][nH]c2=O)ccc1OC(C)C do in these assays?
TNAP act hiacc: 0.1; Insulin prom inh: 12; TNAP inh no acc: 82*; TNAP inh hiacc: 87*; HMGR II inh: -7

What do the screens show for `N#CC(=C1CCCC1)c1nc(-c2ccccc2)cs1`?
TNAP act hiacc: 1; Insulin prom inh: -3; TNAP inh no acc: -5; TNAP inh hiacc: 1; HMGR II inh: 0

How did COc1cc(/C=C2\C(=O)N(c3ccc(NC(C)=O)cc3)N=C2c2ccccc2)ccc1O do in these assays?
TNAP act hiacc: 0.6; TNAP inh no acc: 55*; TNAP inh hiacc: 42; HMGR II inh: 4

What do the screens show for `COc1ccccc1C(=O)Oc1cc(N)n(S(=O)(=O)c2ccc(C)cc2)n1`?
TNAP act hiacc: 1; Insulin prom inh: 79*; TNAP inh no acc: 0; TNAP inh hiacc: 2; HMGR II inh: 2

What do the screens show for `O=C(CSc1nnnn1-c1ccc(F)cc1)c1ccc(O)c(O)c1`?
TNAP act hiacc: 0.9; Insulin prom inh: -400; TNAP inh no acc: 75*; TNAP inh hiacc: 15; HMGR II inh: 1

What do the screens show for `Cc1cn2nc(N)c3ccccc3c2n1`?
TNAP act hiacc: 1.1; TNAP inh no acc: -17; TNAP inh hiacc: -9; HMGR II inh: -3

How did O=[N+]([O-])c1ccc(N2CCCCC2)c(-c2nn[nH]n2)c1 do in these assays?
TNAP act hiacc: 0.9; Insulin prom inh: 17; TNAP inh no acc: 11; TNAP inh hiacc: 10; HMGR II inh: 14*

Results for CCCCc1nc(SCc2ccc([N+](=O)[O-])cc2)n[nH]1 ?
TNAP act hiacc: 1; Insulin prom inh: -30; TNAP inh no acc: 30; TNAP inh hiacc: -5; HMGR II inh: -1

What do the screens show for `CCCCc1n(CC(=O)c2ccc(Cl)cc2)c2ccccc2[n+]1C`?
TNAP act hiacc: 1; Insulin prom inh: 19; TNAP inh no acc: 4; TNAP inh hiacc: 1; HMGR II inh: 1

Results for Cc1ccccc1CSCC(=O)NCCSc1ccccn1 ?
TNAP act hiacc: 1; Insulin prom inh: 13; TNAP inh no acc: -16; TNAP inh hiacc: -4; HMGR II inh: -2

Results for COc1ccc(S(=O)(=O)N(NC2=NS(=O)(=O)c3ccccc32)C(=O)C(C)C)cc1 ?
TNAP act hiacc: 1; Insulin prom inh: -43; TNAP inh no acc: -8; TNAP inh hiacc: -4; HMGR II inh: 11*

What do the screens show for `Cc1ccc(S(=O)(=O)N2CCN(CC(O)c3ccccc3)CC2)cc1C` (stereo unspecified)?
TNAP act hiacc: 1.1; Insulin prom inh: 56; TNAP inh no acc: -2; TNAP inh hiacc: -5; HMGR II inh: -9

Results for Cc1ccc(OCCn2cccn2)c(C)c1 ?
TNAP act hiacc: 1; TNAP inh no acc: -8; TNAP inh hiacc: -2; HMGR II inh: 1

What do the screens show for `COc1ccc(C(=O)Nc2n[nH]c(-c3ccncc3)n2)cc1`?
TNAP act hiacc: 1; TNAP inh no acc: 92*; TNAP inh hiacc: 2; HMGR II inh: 3

How did COc1cccc(Nc2nc3ccccc3n3cnnc23)c1 do in these assays?
TNAP act hiacc: 1; TNAP inh no acc: 28; TNAP inh hiacc: -1; HMGR II inh: -11

Results for CCOC(=O)c1sc(NC(=O)CSc2nc(C)cc(-c3ccccc3)n2)c(C#N)c1C ?
TNAP act hiacc: 1; TNAP inh no acc: -10; TNAP inh hiacc: -1; HMGR II inh: -2
